Source: ChEMBL document CHEMBL1128538, “Novel antagonists of platelet-activating factor. 1. Synthesis and structure-activity relationships of benzodiazepine and benzazepine derivatives of 2-methyl-1-phenylimidazo[4,5-c]pyridine” (J Med Chem, 1995)

What follows are compounds tested against Platelet-activating factor receptor (Mus musculus) (UniProt Q62035) (assay: Ability to protect mice from lethal effects after administration of PAF (Platelet-Activating Factor)).
Assay type: functional, organism-based
Procedure, shortened: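 Mice received the test agent orally and were then given a lethal PAF injection. ED50 was taken as the oral dose that protected the animals from PAF-induced death.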

Sequence of Platelet-activating factor receptor (Mus musculus) (Q62035 whole entry): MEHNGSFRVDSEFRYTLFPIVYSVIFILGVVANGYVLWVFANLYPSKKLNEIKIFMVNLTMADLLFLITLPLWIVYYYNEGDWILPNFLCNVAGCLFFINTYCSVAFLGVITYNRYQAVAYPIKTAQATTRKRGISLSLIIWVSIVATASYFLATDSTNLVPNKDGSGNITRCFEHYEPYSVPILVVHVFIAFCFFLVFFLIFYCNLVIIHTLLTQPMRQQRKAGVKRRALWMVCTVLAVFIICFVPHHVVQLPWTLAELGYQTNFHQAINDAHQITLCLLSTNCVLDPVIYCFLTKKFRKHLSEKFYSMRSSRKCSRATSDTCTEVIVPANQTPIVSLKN

Row | SMILES | ED50 [mg/kg]
1 | Cc1nc2cnccc2n1-c1ccc(C2CC(=O)N(C)c3cc(Cl)c(Cl)cc3C2)cc1 (stereo not given) | 0.03
2 | Cc1nc2cnccc2n1-c1ccc(C2=Nc3cc(Cl)c(Cl)cc3NC(=O)C2)cc1 | 0.07
3 | Cc1nc2cnccc2n1-c1ccc(C2=Nc3ccccc3N(C)C(=O)C2)cc1 | 0.03
4 | Cc1nc2cnccc2n1-c1ccc(C2=Nc3ccccc3NC(=O)C2)cc1 | 0.5
5 | Cc1cc2c(cc1C)NC(=O)CC(c1ccc(-n3c(C)nc4cnccc43)cc1)=N2 | 0.12
6 | Cc1nc2cnccc2n1-c1ccc(C2CC(=O)Nc3cc(Cl)c(Cl)cc3C2)cc1 (stereo not given) | 0.05
7 | Cc1nc2cnccc2n1-c1ccc(C2=Nc3cc(Cl)c(Cl)cc3C(=O)NC2)cc1 | 0.2
8 | Cc1nc2cnccc2n1-c1ccc(C2=CCC(=O)c3ccccc3N2)cc1 | 0.75

These compounds were tested on Mus musculus (assay: The compound was tested for their ability to protect mice from lethal effects after administration of PAF (Platelet-Activating Factor)).
Assay type: functional
Procedure, shortened: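 Mice were given the compound orally and then a lethal injection of PAF. The value is the oral dose (ED50) that protected the mice from PAF-induced death.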

Row | SMILES | ED50 [mg/kg]
9 | CCOC(=O)C1=C(c2ccc(-n3c(C)nc4cnccc43)cc2)NC(C)=C(C(=O)Nc2ccccn2)C1c1ccccc1Cl (stereo not given) | 0.26
10 | Cc1nnc2n1-c1sc3c(c1C(c1ccccc1Cl)=NC2)CC(C(=O)N1CCOCC1)C3 (stereo not given) [BEPAFANT] | 0.1
